Test results as given in ChEMBL document CHEMBL1154083, “Synthesis and structure-activity relationship of 3beta-(4-alkylthio, -methylsulfinyl, and -methylsulfonylphenyl)tropane and 3beta-(4-alkylthiophenyl)nortropane derivatives for monoamine transporters” (Bioorg Med Chem, 2009).

Assays:
[1] = target: Sodium-dependent noradrenaline transporter (Homo sapiens, UniProt P23975); test: Displacement of [3H]nisoxetine from NET
[2] = Selectivity ratio of Ki for NET to Ki for 5-HTT
In short: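 NET/5-HTT selectivity: NET Ki (from [3H]nisoxetine binding) divided by 5-HTT Ki (from [3H]paroxetine binding). Both values are means of three or four triplicate experiments.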

[3] = Selectivity ratio of Ki for NET to IC50 for DAT
In short: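 NET/DAT selectivity: NET Ki (from [3H]nisoxetine binding) divided by DAT IC50 (from [3H]WIN35,428 binding). Both values are means of three or four triplicate experiments.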

[4] = target: Sodium-dependent serotonin transporter (Homo sapiens, UniProt P31645); test: Displacement of [3H]paroxetine from 5-HTT
Chain of Sodium-dependent serotonin transporter (P31645 whole entry): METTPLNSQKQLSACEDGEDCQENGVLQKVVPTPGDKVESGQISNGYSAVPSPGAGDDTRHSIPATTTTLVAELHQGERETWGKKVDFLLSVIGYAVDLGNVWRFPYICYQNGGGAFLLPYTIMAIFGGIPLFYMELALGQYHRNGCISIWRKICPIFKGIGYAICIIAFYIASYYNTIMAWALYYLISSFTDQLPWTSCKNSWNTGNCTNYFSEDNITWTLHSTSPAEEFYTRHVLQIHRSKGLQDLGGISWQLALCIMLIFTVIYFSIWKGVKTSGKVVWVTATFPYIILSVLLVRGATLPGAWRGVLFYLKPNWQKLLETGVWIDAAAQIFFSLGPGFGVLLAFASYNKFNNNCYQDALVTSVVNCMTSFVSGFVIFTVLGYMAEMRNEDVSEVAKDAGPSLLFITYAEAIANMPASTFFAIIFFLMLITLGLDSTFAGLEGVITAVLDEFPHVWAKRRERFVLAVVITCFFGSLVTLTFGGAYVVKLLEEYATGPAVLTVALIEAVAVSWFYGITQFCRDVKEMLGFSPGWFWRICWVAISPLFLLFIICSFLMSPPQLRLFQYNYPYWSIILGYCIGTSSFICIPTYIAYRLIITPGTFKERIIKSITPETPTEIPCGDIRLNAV
In short: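 Inhibition of [3H]paroxetine binding at 5-HTT, a single-site transporter, with Ki calculated from it. Compounds tested as HCl or tartrate salts. Mean ± standard error of three or four experiments, each run in triplicate.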

[5] = target: Sodium-dependent dopamine transporter (Homo sapiens, UniProt Q01959); test: Displacement of [3H]WIN-35428 from DAT
Chain of Sodium-dependent dopamine transporter (Q01959 whole entry): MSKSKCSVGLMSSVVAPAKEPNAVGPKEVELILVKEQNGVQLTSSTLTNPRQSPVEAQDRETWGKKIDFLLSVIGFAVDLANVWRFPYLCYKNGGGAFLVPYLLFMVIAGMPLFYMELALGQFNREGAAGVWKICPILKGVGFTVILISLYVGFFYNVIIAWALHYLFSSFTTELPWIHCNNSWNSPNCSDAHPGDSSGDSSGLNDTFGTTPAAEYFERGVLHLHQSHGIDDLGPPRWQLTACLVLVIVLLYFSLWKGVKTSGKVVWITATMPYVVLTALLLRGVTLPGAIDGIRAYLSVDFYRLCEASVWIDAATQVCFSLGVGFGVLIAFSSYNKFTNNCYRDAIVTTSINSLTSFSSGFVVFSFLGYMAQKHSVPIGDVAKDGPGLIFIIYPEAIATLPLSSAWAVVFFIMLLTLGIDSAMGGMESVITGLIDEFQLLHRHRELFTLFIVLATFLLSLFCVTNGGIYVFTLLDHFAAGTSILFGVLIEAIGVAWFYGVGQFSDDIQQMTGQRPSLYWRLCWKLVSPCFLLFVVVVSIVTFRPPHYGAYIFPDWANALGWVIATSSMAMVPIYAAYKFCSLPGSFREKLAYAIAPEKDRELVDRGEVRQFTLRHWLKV
In short: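 [3H]WIN35,428 displacement at DAT; IC50 reported because DAT has two binding sites. Compounds tested as HCl or tartrate salts. Mean ± standard error of three or four experiments, each run in triplicate.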

Chain of Sodium-dependent noradrenaline transporter (P23975 whole entry): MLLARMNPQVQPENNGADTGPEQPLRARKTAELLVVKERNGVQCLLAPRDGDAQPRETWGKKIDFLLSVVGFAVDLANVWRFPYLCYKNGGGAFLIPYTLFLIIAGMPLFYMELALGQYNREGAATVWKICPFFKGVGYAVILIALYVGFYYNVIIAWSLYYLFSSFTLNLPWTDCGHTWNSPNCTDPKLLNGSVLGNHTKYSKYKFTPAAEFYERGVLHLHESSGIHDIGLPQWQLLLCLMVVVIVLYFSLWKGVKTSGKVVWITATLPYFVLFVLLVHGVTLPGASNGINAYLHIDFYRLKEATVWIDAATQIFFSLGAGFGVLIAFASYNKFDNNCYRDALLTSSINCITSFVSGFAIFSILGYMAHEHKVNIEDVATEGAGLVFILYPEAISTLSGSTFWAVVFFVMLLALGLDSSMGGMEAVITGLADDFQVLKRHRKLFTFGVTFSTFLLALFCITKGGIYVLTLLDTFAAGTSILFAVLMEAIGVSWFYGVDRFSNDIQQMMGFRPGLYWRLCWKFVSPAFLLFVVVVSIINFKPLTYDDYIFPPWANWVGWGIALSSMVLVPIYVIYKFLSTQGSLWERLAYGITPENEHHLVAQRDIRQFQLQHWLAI

| Compound | Ki [1] | Ratio Ki [2] | Ratio [3] | Ki [4] | IC50 [5] |
| --- | --- | --- | --- | --- | --- |
| CCSc1ccc([C@H]2CC3CCC([C@H]2C(=O)OC)N3CCCF)cc1 (stereo partly specified) | > 2000 nM | > 74 | 2 | 27 nM | 1200 nM |
| COC(=O)[C@H]1[C@@H](c2ccc(SC)c(Br)c2)C[C@@H]2CC[C@H]1N2C | 121 nM | 202 | 12 | 0.6 nM | 10.1 nM |
| COC(=O)[C@@H]1C2CCC(C[C@@H]1c1ccc(SC)cc1)N2CCCF (stereo partly specified) | 960 nM | 320 | 9 | 3 nM | 112 nM |
| COC(=O)[C@H]1[C@@H](c2ccc(SC)cc2)C[C@@H]2CC[C@H]1N2C | 220 nM | 314 | 24 | 0.7 nM | 9 nM |
| CCCN1C2CCC1[C@@H](C(=O)OC)[C@@H](c1ccc(SC)cc1)C2 (stereo partly specified) | 1200 nM | 211 | 16 | 5.7 nM | 74 nM |
| CCSc1ccc([C@H]2CC3CCC(N3)[C@H]2C(=O)OC)cc1 (stereo partly specified) | 118 nM | 94 | 0.7 | 1.26 nM | 177 nM |
| COC(=O)[C@H]1[C@@H](c2ccc([S+](C)[O-])cc2)C[C@@H]2CC[C@H]1N2C (stereo partly specified) | 515 nM | 120 | 6 | 4.3 nM | 91 nM |
| COC(=O)[C@H]1[C@@H](c2ccc([S+](C)[O-])c(Br)c2)C[C@@H]2CC[C@H]1N2C (stereo partly specified) | 690 nM | 216 | 9 | 3.2 nM | 76 nM |
| C=CCN1C2CCC1[C@@H](C(=O)OC)[C@@H](c1ccc(SC)cc1)C2 (stereo partly specified) | 2000 nM | 364 | 28 | 5.5 nM | 71 nM |
| CCCN1C2CCC1[C@@H](C(=O)OC)[C@@H](c1ccc(SCC)cc1)C2 (stereo partly specified) | > 2000 nM | > 41 | > 2 | 49 nM | 900 nM |
| COC(=O)[C@H]1[C@@H](c2ccc(S(C)(=O)=O)cc2)C[C@@H]2CC[C@H]1N2C | > 10000 nM | > 48 | – | 208 nM | > 10000 nM |
| COC(=O)[C@H]1[C@@H](c2ccc(SC(C)C)cc2)C[C@@H]2CC[C@H]1N2C | 129 nM | 7 | 8 | 23 nM | 16 nM |
| CCSc1ccc([C@H]2C[C@@H]3CC[C@H]([C@H]2C(=O)OC)N3C)cc1 | 1170 nM | 260 | 5 | 4.5 nM | 232 nM |
| COC(=O)[C@H]1[C@@H](c2ccc(SC(F)(F)F)cc2)C[C@@H]2CC[C@H]1N2C | 1900 nM | 238 | 10 | 8 nM | 200 nM |
| COC(=O)[C@H]1[C@@H](c2ccc(OC)cc2)C[C@@H]2CC[C@H]1N2C | 1110 nM | – | – | 4.3 nM | – |
| C=CCN1C2CCC1[C@@H](C(=O)OC)[C@@H](c1ccc(SCC)cc1)C2 (stereo partly specified) | > 2000 nM | > 43 | > 2 | 47 nM | 1100 nM |
| COC(=O)[C@@H]1C2CCC(C[C@@H]1c1ccc(SC)cc1)N2 (stereo partly specified) | 21 nM | 110 | 0.8 | 0.19 nM | 28 nM |
